According to ChEMBL document CHEMBL1154110, “Identification, structure-activity relationships and molecular modeling of potent triamine and piperazine opioid ligands” (Bioorg Med Chem, 2009):
pIC50: −log10 of the molar value.

Assays:
[1] = biological target: Delta-type opioid receptor (Rattus norvegicus, UniProt P33533); assay: Displacement of [3H]DSLET from delta opioid receptor in rat brain by liquid scintillation counting; type: tissue-based
[2] = biological target: Kappa-type opioid receptor (Cavia porcellus, UniProt P41144); assay: Displacement of [3H]U69593 from guinea pig kappa opioid receptor by liquid scintillation counting
Sequence of Kappa-type opioid receptor (P41144 whole entry): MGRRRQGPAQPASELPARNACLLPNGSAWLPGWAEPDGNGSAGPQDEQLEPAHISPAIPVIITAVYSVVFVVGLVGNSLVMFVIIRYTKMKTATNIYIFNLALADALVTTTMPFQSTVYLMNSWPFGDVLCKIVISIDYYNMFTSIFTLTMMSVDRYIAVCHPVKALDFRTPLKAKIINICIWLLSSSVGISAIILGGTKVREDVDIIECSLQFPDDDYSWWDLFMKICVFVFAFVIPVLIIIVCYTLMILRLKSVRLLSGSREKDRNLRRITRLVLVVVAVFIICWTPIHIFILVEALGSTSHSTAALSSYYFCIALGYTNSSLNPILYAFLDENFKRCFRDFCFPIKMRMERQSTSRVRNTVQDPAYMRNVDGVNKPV
In short: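 Receptor membrane suspension incubated with 3 nM [3H]U69,593 as the tritiated competitor. Unlabeled U50,488 served as the kappa standard: it generated a standard curve on every plate and defined nonspecific binding. IC50 values came from dose-response testing.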

Mu-type opioid receptor = Mu-type opioid receptor (Rattus norvegicus, UniProt P33535); assay: Displacement of [3H]DAMGO from mu opioid receptor in rat brain by liquid scintillation counting; type: tissue-based
Sequence of Mu-type opioid receptor (P33535 whole entry): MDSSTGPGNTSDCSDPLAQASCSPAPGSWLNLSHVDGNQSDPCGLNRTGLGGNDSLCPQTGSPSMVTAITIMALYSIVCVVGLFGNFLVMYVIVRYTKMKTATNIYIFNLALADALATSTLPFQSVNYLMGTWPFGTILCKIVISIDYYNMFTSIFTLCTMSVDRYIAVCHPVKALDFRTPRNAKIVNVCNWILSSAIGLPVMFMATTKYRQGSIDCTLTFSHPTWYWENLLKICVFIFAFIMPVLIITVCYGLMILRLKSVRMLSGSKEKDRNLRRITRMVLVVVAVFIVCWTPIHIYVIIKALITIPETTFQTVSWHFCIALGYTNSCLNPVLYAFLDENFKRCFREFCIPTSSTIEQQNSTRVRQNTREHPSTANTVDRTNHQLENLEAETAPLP

Sequence of Delta-type opioid receptor (P33533 whole entry): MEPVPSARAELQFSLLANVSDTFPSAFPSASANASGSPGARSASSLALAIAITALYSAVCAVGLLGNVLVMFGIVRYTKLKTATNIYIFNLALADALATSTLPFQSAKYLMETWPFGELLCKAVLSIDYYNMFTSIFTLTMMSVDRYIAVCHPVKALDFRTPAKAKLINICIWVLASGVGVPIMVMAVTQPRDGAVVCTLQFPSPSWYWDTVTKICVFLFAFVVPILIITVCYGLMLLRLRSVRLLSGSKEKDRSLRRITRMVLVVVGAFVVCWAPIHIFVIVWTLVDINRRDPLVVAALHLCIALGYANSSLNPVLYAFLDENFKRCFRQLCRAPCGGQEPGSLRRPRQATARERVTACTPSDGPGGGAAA

Row | Structure (SMILES) | pIC50 [1] | pIC50 [2] | pIC50 (Mu-type opioid receptor)
1 | CCC[C@H](CNC)NC[C@@H](CCC)NCCC1CC2CCC1C2 (stereo partly specified) | < 5.00 | < 6.00 | < 6.00
2 | CNC[C@H](Cc1ccc(O)cc1)N1CCN(CCc2cccc(C)c2)[C@@H](C(C)C)C1 | < 5.00 | < 6.00 | 6.69
3 | CNC[C@H](Cc1ccc(O)cc1)N1CCN(CCC2CC3CCC2C3)[C@@H](C(C)C)C1 (stereo partly specified) | < 5.00 | 6.43 | 6.65
4 | CNC[C@@H](Cc1ccc(O)cc1)N1CCN(CCCC2CCCCC2)[C@H](C(C)C)C1 | < 5.00 | 6.18 | 6.04
5 | CCCC[C@H](CNCc1ccccc1)N1CCN(CC2CCCCCC2)[C@H](Cc2ccc(O)cc2)C1 | < 5.00 | 6.79 | < 6.00
6 | CC(C)[C@@H]1CN([C@@H](CNCc2ccccc2)C(C)C)CCN1CCc1ccccc1 | < 5.00 | < 6.00 | < 6.00
7 | CCC[C@H](CNC)NC[C@H](Cc1ccc(O)cc1)NCC1CCC(C)CC1 (stereo partly specified) | < 5.00 | 5.76 | 6.65
8 | CC(C)[C@@H]1CN([C@@H](CNCc2ccccc2)C(C)C)CCN1CCC1CCCC1 | < 5.00 | < 6.00 | < 6.00
9 | CC(C)[C@H](CNCc1ccccc1)N1CCN(CCC2CC3CCC2C3)[C@@H](Cc2ccccc2)C1 (stereo partly specified) | < 5.00 | < 6.00 | < 6.00
10 | CC(C)CCN1CCN([C@@H](CNCc2ccccc2)C(C)C)C[C@H]1C(C)C | < 5.00 | < 6.00 | < 6.00
11 | CC[C@H](C)[C@@H](CNC)N1CCN(CCCC2CCCCC2)[C@H](C(C)C)C1 | < 5.00 | 7.24 | < 6.00
12 | CCC[C@H](CN[C@H](CNC)Cc1ccc(O)cc1)NCCC1CCCC1 | < 5.00 | 7.01 | 6.19
13 | CCCC[C@H](CNCc1ccccc1)N1CCN(CC(C)C)[C@H](Cc2ccc(O)cc2)C1 | < 5.00 | 6.99 | < 6.00
14 | CCC(C)[C@@H](CNC)N1CCN(CCC23CC4CC(CC(C4)C2)C3)[C@H](C(C)C)C1 (stereo partly specified) | < 5.00 | 6.92 | < 6.00
15 | CCC[C@H](CNC)NC[C@H](Cc1ccc(O)cc1)NCCC1CCCC1 | < 5.00 | 6.12 | 6.62
16 | CNC[C@H](Cc1ccc(O)cc1)N1CCN(CC2CCCCCC2)CC1 | < 5.00 | 7.03 | 6.82
17 | CC[C@H](C)[C@@H](CNC)N1CCN(CCC2CC3CCC2C3)[C@H](C(C)C)C1 (stereo partly specified) | < 5.00 | < 6.00 | < 6.00
18 | CCC[C@H](CNC)NC[C@@H](CCC)NCC1CCCCCC1 | < 5.00 | < 6.00 | < 6.00
19 | CC(C)[C@H](CNCc1ccccc1)N1CCN(CCC2CCCC2)[C@@H](Cc2ccccc2)C1 | < 5.00 | < 6.00 | < 6.00
20 | CCC[C@H](CNC)NC[C@@H](CCC)NCCC12CC3CC(CC(C3)C1)C2 | < 5.00 | < 6.00 | < 6.00
21 | CNC[C@@H](Cc1ccc(O)cc1)N1CCN(CC2CCCCCC2)[C@@H](C(C)C)C1 | < 5.00 | < 6.00 | < 6.00

Row | Structure (SMILES) | pIC50 [1] | pIC50 [2] | pIC50 (Mu-type opioid receptor)
22 | CNC[C@@H](Cc1ccc(O)cc1)N1CCN(CCCC(C)C)CC1 | < 5.00 | < 6.00 | 6.33
23 | CNC[C@@H](Cc1ccc(O)cc1)N1CCN(CCC2CC3CCC2C3)CC1 (stereo partly specified) | < 5.00 | 6.32 | 7.04
24 | CNC[C@H](Cc1ccc(O)cc1)NC[C@H](Cc1ccc(O)cc1)NCC1CCC(C)CC1 (stereo partly specified) | < 5.00 | 6.99 | 6.50
25 | CCC[C@H](CN[C@H](CNC)Cc1ccc(O)cc1)NCC1CCC(C)CC1 (stereo partly specified) | < 5.00 | 7.85 | < 6.00
26 | CNC[C@@H](Cc1ccc(O)cc1)N1CCN(CCC2CC3CCC2C3)[C@H](C(C)C)C1 (stereo partly specified) | < 5.00 | 6.64 | 6.47
27 | CNC[C@H](Cc1ccc(O)cc1)NC[C@H](Cc1ccc(O)cc1)NCCC1CCCC1 | 5.54 | 6.73 | 6.77
28 | CCC[C@H](CN[C@H](CNC)Cc1ccc(O)cc1)NCCC1CC2CCC1C2 (stereo partly specified) | 5.68 | 7.77 | 6.76
29 | CCC[C@H](CNC)NC[C@@H](CCC)NCCC1CCCC1 | < 5.00 | 6.99 | < 6.00
30 | CNC[C@H](Cc1ccc(O)cc1)NC[C@H](Cc1ccc(O)cc1)NCC1CCCCCC1 | < 5.00 | 7.66 | 7.27
31 | CNC[C@@H](Cc1ccc(O)cc1)N1CCN(CCC2CC3CCC2C3)[C@@H](C(C)C)C1 (stereo partly specified) | < 5.00 | < 6.00 | < 6.00
32 | CCC[C@H](CNC)NC[C@H](Cc1ccc(O)cc1)NCC1CCCCCC1 | < 5.00 | 6.36 | 6.97
33 | CNC[C@H](Cc1ccc(O)cc1)NC[C@H](Cc1ccc(O)cc1)NCCC1CC2CCC1C2 (stereo partly specified) | < 5.00 | 6.34 | 6.57
34 | CCC[C@H](CN[C@H](CNC)Cc1ccc(O)cc1)NCCC12CC3CC(CC(C3)C1)C2 | < 5.00 | 7.43 | 6.28
35 | CNC[C@@H](Cc1ccc(O)cc1)N1CCN(CC2CCCCCC2)CC1 | < 5.00 | 6.65 | 7.05
36 | CC(C)(C)CCN1CCN([C@@H](CNCc2ccccc2)Cc2ccc(O)cc2)C[C@@H]1Cc1ccc(O)cc1 | 5.34 | 6.41 | < 6.00
37 | CCC[C@H](CNC)NC[C@H](Cc1ccc(O)cc1)NCCC1CC2CCC1C2 (stereo partly specified) | < 5.00 | 6.48 | 6.75
38 | CNC[C@@H](Cc1ccc(O)cc1)N1CCN(CCCC(C)C)[C@@H](C(C)C)C1 | < 5.00 | < 6.00 | < 6.00
39 | CNC[C@H](Cc1ccc(O)cc1)N1CCN(CCC2CC3CCC2C3)CC1 (stereo partly specified) | 5.71 | 6.43 | 6.78
40 | CCC[C@H](CNC)NC[C@@H](CCC)NCC1CCC(C)CC1 (stereo partly specified) | < 5.00 | < 6.00 | < 6.00
41 | CNC[C@@H](Cc1ccc(O)cc1)N1CCN(CCc2cccc(C)c2)[C@@H](C(C)C)C1 | < 5.00 | < 6.00 | < 6.00
42 | CC(C)[C@@H]1CN([C@@H](CNCc2ccccc2)C(C)C)CCN1CCC1CC2CCC1C2 (stereo partly specified) | < 5.00 | < 6.00 | < 6.00
